Laboratory results reported in ChEMBL document CHEMBL4513216, “Probing the Open Global Health Chemical Diversity Library for Multistage-Active Starting Points for Next-Generation Antimalarials” (ACS Infect Dis, 2020).

Test: Toxicity liver stage against HepG2, at 10uM
Type: cell-based
Set-up: test concentration 10 uM, cell line HepG2-A16-CD81EGFP
Conditions: human, HepG2-A16-CD81EGFP cells; read-out: INHIBITION
In short: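 Uninfected HepG2-A16-CD81EGFP cells, 3 × 10^3 per well, 1536-well, plated on prespotted compound at 10 μM final, parasite-free screening media added to match infected plates; puromycin 10 μM positive, DMSO 0.5% negative; run in parallel with 48 h PbLuc assay at 37 °C, 5% CO2; viability by CellTiter-Glo luminescence, normalized to controls.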

SMILES	cytotoxicity at 10 µM [%]
CC(C)(C)NC(=O)CN1CCCN(c2ccc(C#N)cn2)CC1	-4.31
Cc1[nH]ncc1CCCNC(=O)Nc1ccc(C#N)cc1	1.8
CCCn1cnc2c1CN(S(=O)(=O)Cc1ccccc1)[C@H](C(=O)OC)C2	-4.84
O=C([C@@H]1Cc2[nH]cnc2CN1Cc1cc2ccccc2o1)N1CCCC1	2.23
Cc1ccc(-c2cn3c(n2)CO[C@@H](CNCc2nccn2C)C3)cc1	-10.6
CCCNc1ccc(C(=O)NCCc2ccc(Cl)cc2)cn1	-1.05
O=c1n(Cc2ccc(F)cc2)nc2ncccn12	-8.18
CCCn1cnc2c(cnn2-c2cccc(C)c2C)c1=O	-8.17
CN1C[C@@H]2CN(C(=O)C3CC=CC3)C[C@@H]2C1=O	-114
CC(C)C(=O)N1CCc2nc(C(=O)Nc3cccnc3)sc2CC1	12.5
O=C(NCc1ccco1)[C@H]1C[C@H]2OCC[C@H]2N(C(=O)c2ccnnc2)C1	-10.3
CS(=O)(=O)NC[C@@H]1OC[C@H]2CN(C(=O)c3cnccn3)CC[C@H]21	2.98
CCN1C(=O)C2(CCOCC2)c2cc(NC(=O)c3cc(C)n[nH]3)ccc21	-2.49
CS(=O)(=O)N1CCC2(COCc3cnc(-c4ccccc4)nc32)C1 (configuration not stated)	1.22
CCN(CC)CC1CN(Cc2c(C)noc2C)Cc2nccn2C1 (configuration not stated)	2.37
Cc1cc(O)c(OCC(=O)/N=c2\[nH]c(C)c(C)s2)cn1	8.6
OCCNc1nc(Nc2ccccc2)c2nccnc2n1	3.72
COc1ccc2nnc(C(=O)NC3CCCC3)nc2c1	6.17
CCOc1cccc(NC(=O)c2cc[nH]n2)n1	3.51
COCC(=O)Nc1ccc(C)cc1-c1nc(C2CC2)no1	-3.67
Cn1cc(NC(=O)N2CCCC2c2cccnc2)ccc1=O (configuration not stated)	-3.73
COc1ccc(OC)c(-c2csc(-c3cccc(C(=O)O)c3)n2)c1	3.75
CCc1nc(CN2CCCN(C(=O)c3cccn3C)CC2)cs1	3.41

SMILES	cytotoxicity at 10 µM [%]
CCOc1ccnc(N2CCCN(c3nc(C4CC4)ns3)CC2)n1	6.97
CCn1ccnc1CN1CCN(c2ncnc3ccccc23)CC1	-1.8
Cc1cc(CNC(=O)N2CCc3ccccc32)on1	-3.57
O=C(CCCc1ccccn1)N1CCC(n2cccc2)CC1	4.59
CCc1cnc(N2CCN(CC(=O)Nc3c(C)n[nH]c3C)CC2)s1	-2.69
Cc1cccc(Nc2c(C#N)c(=O)n(C)c(=O)n2C)c1	-7.48
CC(C)Cc1ccc(C(=O)Cn2cnnc2[S+](C)[O-])cc1 (configuration not stated)	-7.08
Fc1cccc(-n2cccn2)c1NCc1nnc(C2CC2)o1	-5.48
CS(=O)(=O)NCC1CCCN(C(=O)Nc2ccccc2N2CCCC2)C1 (configuration not stated)	-139
CNS(=O)(=O)c1ccc(CCC(=O)NCc2cccc(OC)c2)cc1	-148
COc1ncnc(N)c1CNCC(C)SC (configuration not stated)	-0.554
COc1ccc(N(C(=O)Cc2ccc(C)nc2)C(C)C)cc1F	0.854
O=C1CC(CNc2cncc(Cl)n2)c2ccccc2N1 (configuration not stated)	-0.99
CCC1CN(c2cnn(-c3ccccc3)c(=O)c2Cl)CCO1 (configuration not stated)	-17.4
CCCN(CCC)S(=O)(=O)NCCc1cc(C)ccc1OC	7.75
COC(=O)c1cnc(/C=C/c2ccc(C(=O)O)cc2)s1	2.56
COc1c(C)cnc(CNC(=O)CCOCC(C)C)c1C	-4.44
CC(C)Cn1ncc2cc(C(=O)N(C)CCc3ccccc3)cnc21	-3.42
Cc1cc(CNC(=O)c2cc(C(C)C)n(C)n2)ccc1S(C)(=O)=O	-3.11
COCCN(CCN(C)C)C(=O)NC1CCc2ccccc2C1 (configuration not stated)	-5.17
OCCN1CCN(CC(O)c2cc(Cl)ccc2Cl)CC1 (configuration not stated)	-3.03
Cc1ccccc1C(NC(=O)CNC(=O)c1ccoc1C)C(C)C (configuration not stated)	2.74
CCc1cnc(NC(=O)NC2CCN(C3CCCC3)CC2)s1	-7.27

SMILES	cytotoxicity at 10 µM [%]
Cc1cccc(CC(=O)Nc2cccnc2N2CCC(CO)CC2)c1	-2.23
O=C(CNc1ccc(OC2CCOC2)cc1)NCc1ccc(F)cc1 (configuration not stated)	3.4
CC(=O)c1cccc(NCC(=O)NC(N)=O)c1	2.54
CNC(=O)c1cnc(/C=C/c2cc(OC)cc(OC)c2)s1	-19.6
Cn1cc(-c2csc(N3CCOCC3)n2)cn1	0.469
Cc1csc2ncc(-c3ccnc(N4CCCC4)n3)c(=O)n12	-13.2
CCOC(=O)N1CCC2(CC1)N=C(CCC(C)C)NC2=O	-6.55
Cc1ccnc(N2CCN(C3CCS(=O)(=O)C3)CC2)n1 (configuration not stated)	-2.71
COc1ccccc1[C@@H]1CN(Cc2cnc(N(C)C)nc2)C[C@H]1C(=O)O	-3.89
COCCC1(CO)CCCN(Cc2ccc(C#N)cc2)C1 (configuration not stated)	-156
CC(C1CCN(Cc2ccccc2OC(F)F)CC1)N1CCOCC1 (configuration not stated)	-7.4
O=c1[nH]c2ccccc2cc1CN(Cc1ccccn1)CC1CCCO1 (configuration not stated)	-4.84
CC(=O)NCCNC(=O)c1cnc2c(c1)nc(-c1ccccc1Cl)n2C	4.99
CC(O)C1CCN(C(=O)Nc2nc(-c3ccccc3)ns2)CC1 (configuration not stated)	-135
COc1cc2[nH]c(=O)c(CN3CCC[C@@H]3C(N)=O)cc2c(OC)c1OC	-6.84
Cc1nc(C(C)C)sc1C(=O)NCCSc1ccccn1	3.76
CC(NC(=O)c1cc2n(n1)CCCN(C)C2)c1cn2ncsc2n1 (configuration not stated)	-6.73
NC(=O)CCn1cc(CNCCCc2ccncc2)c2ccccc21	7.28
Cc1ccc(NC(=O)N2CCCC(O)(CO)CC2)cc1Cl (configuration not stated)	1.96
COc1ncccc1-c1cc(C(=O)NC2CC2)ccn1	-11.8
OCC(CO)N1CCC(c2nnc(Cn3ccnc3)n2C2CC2)CC1	-4.36
O=C1OCCN1Cc1nc(C2(c3ccc(F)cc3)CCOC2)no1 (configuration not stated)	-5.22
COc1ccc(OC)c(C2CCN(C3CCOCC3)C2)c1 (configuration not stated)	-6.28

SMILES	cytotoxicity at 10 µM [%]
Cn1ccnc1-c1ccc(NCc2cn3c(n2)SCC3)nn1	-0.641
CCN(CC)C(CNCc1ccc(OC)c(F)c1)c1ccco1 (configuration not stated)	15.2
NC(=O)N1CCCC(C(=O)NCc2noc(Cc3ccccc3)n2)C1 (configuration not stated)	2.4
CCOCC(=O)N1CCc2c(ncnc2N2CCOCC2)C1	-6.63
O=C(N1CCOCC1)N1CCCC1c1nc(-c2ccccn2)no1 (configuration not stated)	10.7
CC(=O)NC1CC(C)(C)Cc2c1cnn2-c1cccc(F)c1 (configuration not stated)	-144
CCc1ccccc1OC1CN(C(=O)CN(C)Cc2cccnc2)C1	1.61
C=C(C)COc1ccccc1NC(=O)N1CCOCC1CO (configuration not stated)	-4.1
CCC(NC(=O)c1cnc(N(C)C)nc1C)c1ccc(S(C)(=O)=O)cc1 (configuration not stated)	-3.5
COCCCN1CC2(CCCN(c3ncnc4[nH]ccc34)C2)CCC1=O (configuration not stated)	-4.67
O=C(c1cc(COc2ccc3c(c2)OCO3)[nH]n1)N1CC=CC1CO (configuration not stated)	-6.49
CC(NC(=O)NCc1ccccn1)c1ccc2c(c1)CCC(=O)N2 (configuration not stated)	7.47
COc1ccccc1C(C)N(C)Cc1nc2c(cnn2C)c(=O)[nH]1 (configuration not stated)	-9.1
CC(c1nc(C2CC2)no1)N1CCN(CCN2CCCC2=O)CC1 (configuration not stated)	-10.9
Cc1ccc(N2CCCN(C(=O)C3CCCO3)CC2)nn1 (configuration not stated)	-11.1
Cc1cnn(CCNCc2csc(-c3ccsc3)n2)c1	-6.75
CC(C)Oc1ncccc1CNC(=O)N1CCC(n2cccc2)CC1	3.48
O=C(Nc1ccccc1F)C1=NN(c2ccccc2)C(=O)CN1	-13.2
c1csc(-c2noc(CN3CCCC3Cn3cccn3)n2)c1 (configuration not stated)	-12.7
CCN(Cc1cccc2c1OCO2)C(=O)Nc1ccccn1	-21.7
Cc1cc(NC(=O)CN2CCC(N3CCNC3=O)CC2)on1	2.99
CCN(CC)CC(=O)N1CCCCC1c1nc(C)cs1 (configuration not stated)	-5.78
COc1cc(CNC(=O)Nc2nnc(C(C)C)s2)ccn1	-8.24

SMILES	cytotoxicity at 10 µM [%]
O=C(c1cn(-c2ccc(F)cc2)nn1)N1CCCC(n2cccn2)C1 (configuration not stated)	-3.56
CN(CCc1ccncc1)CC1CCCN1c1cccnn1 (configuration not stated)	1.09
O=C(NCCCn1ccnc1)NCC(c1ccco1)N1CCCCC1 (configuration not stated)	5.71
CCOc1ccc(OCC(O)CN2CCN(S(C)(=O)=O)CC2)cc1 (configuration not stated)	-36.8
Cc1cnn(CC2CCCN2C(=O)c2csc(-c3nnc[nH]3)n2)c1 (configuration not stated)	-2.94
Cc1csc(CNC(=O)NCc2ccc3c(c2)OCCO3)n1	-5.52
Cc1cccc(CS(=O)(=O)CC(=O)N(C)Cc2ccccc2F)c1	-2.71
Cc1cccc(C(=O)N2C[C@@H](OCc3ccncc3)[C@@H]3OCCC[C@@H]32)n1	-5.06
COCc1nn(C)c2c1CN(Cc1cnn(C)c1)CC2	1.64
COCc1nn(C(C)C)c2c1CCN(Cc1ccoc1)C2	3.33
COc1ccc2c(c1)C1(CCN(Cc3cnn(C)c3)CC1)N(C)CC2	-136
CCN(C)c1ncnc2c1CCN(C(=O)c1cnccn1)CC2	-1.86
O=C(NCc1ccco1)[C@H]1CC[C@@H]2[C@@H](CCN2Cc2cccnc2)O1	-3.68
CN(C)CCN1C(=O)C[C@@H]2[C@@H]1CCN2S(=O)(=O)c1ccccc1	-7.52
CCN(C)c1ncnc2c1CCN(C(=O)NCc1cccnc1)CC2	-126
COCCO[C@H]1CCN(Cc2ccsc2)[C@H]1Cc1cccnc1	-2.57
O=C(c1ccncc1)N1CC[C@H]2[C@H]1CCN2S(=O)(=O)C1CC1	-126
Fc1cnc(N2CCCn3c(nnc3Cn3ccnc3)C2)nc1	-140
COc1ccc(Cl)cc1CN(C)CC(=O)Nc1ccnn1C(C)C1CC1 (configuration not stated)	4.85
CCNc1nc2cn(-c3cccc(OC)c3)c(=O)c-2c[nH]1	8.65
